# Data: ChEMBL document CHEMBL3576817, “Synthesis and Evaluation of Conjugates of Novel TLR7 Inert Ligands as Self-Adjuvanting Immunopotentiators” (2015)
# Calls of active or inactive are those of the source. The calls are words filed in the database; no cut-off is given here.
# What was measured:
# [1] = test system: Mus musculus; test: Immunostimulatory activity in C57BL/6 mouse assessed as increase in IFN-gamma level in serum at 0.18 umol, iv after 2 to 48 hrs by luminex bead microassay relative to control; type: functional, organism-based
# How it was run: (§1)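 C57BL/6 mice (n = 5 per group) received 0.18 μmol intravenously. Serum was collected at set times after injection, and IFN-γ and IL-12 were measured by Luminex assay against saline-treated controls. Data are mean ± SEM of two independent experiments.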
# [2] = test system: Mus musculus; test: Immunostimulatory activity in C57BL/6 mouse assessed as increase in IFN-gamma level in serum at 0.18 umol, iv at 2 hrs by luminex bead microassay relative to control; type: functional, organism-based; how it was run: as §1
# [3] = species: Mus musculus; test: Immunostimulatory activity in BALB/c mouse splenocytes assessed as induction of IFN-gamma production at 10 uM after 24 hrs by ELISA relative to GD2; type: functional, Splenocyte
# How it was run: (§2)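 Mouse splenocytes were seeded at 1 × 10^6/mL and incubated 24 h with serial dilutions of free ligand or conjugates. Antigen and conjugate concentrations were scaled for conjugation ratio: one-sixth for BSA, one-fifth for OVA and MSA, equal for MG7, one-quarter for thymosin. Supernatant IFN-γ and IL-12 were measured by ELISA and expressed as conjugated/free ligand ratios. Data are triplicates from one of three experiments.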
# [4] = species: Mus musculus; test: Immunostimulatory activity in BALB/c mouse splenocytes assessed as induction of IL-12 production at 10 uM after 24 hrs by ELISA relative to GD2; type: functional, Splenocyte; how it was run: as §2
# [5] = test system: Mus musculus; test: Immunostimulatory activity in C57BL/6 mouse assessed as increase in IFN-gamma level in serum at 0.18 umol, iv after 2 to 6 hrs by luminex bead microassay in presence of BSA relative to control; type: functional, organism-based; how it was run: as §1
# [6] = target: T1, Toll-like receptor 7 (Mus musculus) (UniProt P58681); test: Agonist activity at TLR7 in mouse BMDM assessed as increase in IL-12 production at 2 uM after 24 hrs by ELISA in presence of MSA
# T1 sequence (whole entry): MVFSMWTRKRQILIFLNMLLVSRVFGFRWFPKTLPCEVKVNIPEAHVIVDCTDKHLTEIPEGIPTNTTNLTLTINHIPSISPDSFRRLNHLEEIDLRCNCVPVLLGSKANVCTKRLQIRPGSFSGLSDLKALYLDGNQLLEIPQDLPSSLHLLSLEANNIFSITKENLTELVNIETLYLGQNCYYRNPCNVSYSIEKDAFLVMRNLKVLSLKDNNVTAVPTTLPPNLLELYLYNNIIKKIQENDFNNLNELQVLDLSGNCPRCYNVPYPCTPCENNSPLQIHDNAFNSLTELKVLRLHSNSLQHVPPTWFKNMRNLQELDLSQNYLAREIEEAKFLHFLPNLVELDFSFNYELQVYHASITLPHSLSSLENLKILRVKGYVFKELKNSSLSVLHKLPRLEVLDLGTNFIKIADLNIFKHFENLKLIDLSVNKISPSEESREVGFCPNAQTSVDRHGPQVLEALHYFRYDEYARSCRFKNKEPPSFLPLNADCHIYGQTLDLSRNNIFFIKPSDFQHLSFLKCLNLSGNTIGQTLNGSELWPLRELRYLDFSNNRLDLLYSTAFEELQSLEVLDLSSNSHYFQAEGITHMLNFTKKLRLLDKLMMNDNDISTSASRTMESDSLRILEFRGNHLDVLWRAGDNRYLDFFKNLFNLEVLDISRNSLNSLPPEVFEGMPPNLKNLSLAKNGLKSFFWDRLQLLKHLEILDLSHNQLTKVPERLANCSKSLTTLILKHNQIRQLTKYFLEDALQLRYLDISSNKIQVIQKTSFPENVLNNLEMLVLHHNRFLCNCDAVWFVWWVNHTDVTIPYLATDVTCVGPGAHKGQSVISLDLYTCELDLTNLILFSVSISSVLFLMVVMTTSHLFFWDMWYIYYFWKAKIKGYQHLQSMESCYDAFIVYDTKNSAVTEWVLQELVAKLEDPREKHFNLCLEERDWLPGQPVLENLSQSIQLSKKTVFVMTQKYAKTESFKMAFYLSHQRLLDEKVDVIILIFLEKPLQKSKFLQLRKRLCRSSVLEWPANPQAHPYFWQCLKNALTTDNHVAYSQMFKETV
# How it was run: (§3)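 BMDM from wild-type or TLR7−/− mice were seeded at 1 × 10^6/mL. They were incubated 24 h with 2 μM antigen conjugates, with the free ligand at 10 μM. IL-12 in culture supernatants was measured by ELISA. Data are mean ± SEM of triplicates from one of three independent experiments. Only material with endotoxin <5 EU/mg was used.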
# [7] = test system: Mus musculus; test: Immunostimulatory activity in C57BL/6 mouse assessed as increase in IFN-gamma level in serum at 0.18 umol, iv after 2 to 6 hrs by luminex bead microassay in presence of MG7 relative to control; type: functional, organism-based; how it was run: as §1
# [8] = test system: Mus musculus; test: Immunostimulatory activity in C57BL/6 mouse assessed as increase in IgG1 level in serum at 5 nmol, sc administered every 7 days measured up to 30 days by ELISA; type: functional, organism-based
# How it was run: (§4)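 Mice were immunized with antigen, free ligand or conjugate, and serum was collected every 7 days from day 0 to day 30. BSA- or OVA-specific IgG1 and IgG2a were measured by ELISA. Data are mean ± SEM of triplicate from one of three independent experiments.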
# [9] = species: Mus musculus; test: Immunostimulatory activity in BALB/c mouse splenocytes assessed as induction of IFN-gamma production at 10 uM after 24 hrs by ELISA in presence of thymosin relative to GD2; type: functional, Splenocyte; how it was run: as §2
# [10] = target: T1, Toll-like receptor 7 (Mus musculus); test: Agonist activity at TLR7 in mouse BMDM assessed as increase in IL-12 production at 2 uM after 24 hrs by ELISA in presence of thymosin; how it was run: as §3
# [11] = test system: Mus musculus; test: Immunostimulatory activity in C57BL/6 mouse assessed as increase in IgG1 level in serum at 0.83 nmol, sc administered every 7 days measured up to 30 days by ELISA in presence of BSA; type: functional, organism-based; how it was run: as §4
# [12] = species: Mus musculus; test: Immunostimulatory activity in BALB/c mouse splenocytes assessed as induction of IFN-gamma production at 10 uM after 24 hrs by ELISA in presence of BSA relative to GD2; type: functional, Splenocyte; how it was run: as §2
# [13] = species: Mus musculus; test: Immunostimulatory activity in BALB/c mouse splenocytes assessed as induction of IL-12 production at 10 uM after 24 hrs by ELISA in presence of thymosin relative to GD2; type: functional, Splenocyte; how it was run: as §2
# [14] = test system: Mus musculus; test: Immunostimulatory activity in C57BL/6 mouse assessed as increase in IFN-gamma level in serum at 0.18 umol, iv after 2 to 6 hrs by luminex bead microassay in presence of thymosin relative to control; type: functional, organism-based; how it was run: as §1
# [15] = species: Mus musculus; test: Immunostimulatory activity in BALB/c mouse splenocytes assessed as induction of IL-12 production at 10 uM after 24 hrs by ELISA in presence of OVA relative to GD2; type: functional, Splenocyte; how it was run: as §2
# [16] = target: T1, Toll-like receptor 7 (Mus musculus); test: Agonist activity at TLR7 in mouse BMDM assessed as increase in IL-12 production at 2 uM after 24 hrs by ELISA in presence of OVA; how it was run: as §3
# [17] = test system: Mus musculus; test: Immunostimulatory activity in C57BL/6 mouse assessed as increase in IgG1 level in serum at 1 nmol, sc administered every 7 days measured up to 30 days by ELISA in presence of OVA; type: functional, organism-based; how it was run: as §4
# [18] = species: Mus musculus; test: Immunostimulatory activity in BALB/c mouse splenocytes assessed as induction of IL-12 production at 10 uM after 24 hrs by ELISA in presence of MG7 relative to GD2; type: functional, Splenocyte; how it was run: as §2
# [19] = test system: Mus musculus; test: Immunostimulatory activity in C57BL/6 mouse assessed as increase in IgG2a level in serum at 0.83 nmol, sc administered every 7 days measured up to 30 days by ELISA in presence of BSA; type: functional, organism-based; how it was run: as §4
# [20] = test system: Mus musculus; test: Immunostimulatory activity in C57BL/6 mouse assessed as increase in IFN-gamma level in serum at 0.18 umol, iv after 2 to 6 hrs by luminex bead microassay in presence of MSA relative to control; type: functional, organism-based; how it was run: as §1
# [21] = test system: Mus musculus; test: Immunostimulatory activity in C57BL/6 mouse assessed as increase in IFN-gamma level in serum at 0.18 umol, iv after 2 to 6 hrs by luminex bead microassay in presence of OVA relative to control; type: functional, organism-based; how it was run: as §1
# [22] = target: T1, Toll-like receptor 7 (Mus musculus); test: Agonist activity at TLR7 in mouse BMDM assessed as increase in IL-12 production at 2 uM after 24 hrs by ELISA in presence of BSA; how it was run: as §3
# [23] = species: Mus musculus; test: Immunostimulatory activity in BALB/c mouse splenocytes assessed as induction of IFN-gamma production at 10 uM after 24 hrs by ELISA in presence of MSA relative to GD2; type: functional, Splenocyte; how it was run: as §2
# [24] = species: Mus musculus; test: Immunostimulatory activity in BALB/c mouse splenocytes assessed as induction of IL-12 production at 10 uM after 24 hrs by ELISA in presence of MSA relative to GD2; type: functional, Splenocyte; how it was run: as §2
# [25] = test system: Mus musculus; test: Immunostimulatory activity in C57BL/6 mouse assessed as increase in IgG2a level in serum at 1 nmol, sc administered every 7 days measured up to 30 days by ELISA in presence of OVA; type: functional, organism-based; how it was run: as §4
# [26] = species: Mus musculus; test: Immunostimulatory activity in BALB/c mouse splenocytes assessed as induction of IL-12 production at 10 uM after 24 hrs by ELISA in presence of BSA relative to GD2; type: functional, Splenocyte; how it was run: as §2
# [27] = species: Mus musculus; test: Immunostimulatory activity in BALB/c mouse splenocytes assessed as induction of IFN-gamma production at 10 uM after 24 hrs by ELISA in presence of OVA relative to GD2; type: functional, Splenocyte; how it was run: as §2
# [28] = test system: Mus musculus; test: Immunostimulatory activity in C57BL/6 mouse assessed as increase in IgG2a level in serum at 5 nmol, sc administered every 7 days measured up to 30 days by ELISA; type: functional, organism-based; how it was run: as §4
# [29] = target: T1, Toll-like receptor 7 (Mus musculus); test: Agonist activity at TLR7 in mouse BMDM assessed as increase in IL-12 production at 2 uM after 24 hrs by ELISA in presence of MG7; how it was run: as §3
# [30] = species: Mus musculus; test: Immunostimulatory activity in BALB/c mouse splenocytes assessed as induction of IFN-gamma production at 10 uM after 24 hrs by ELISA in presence of MG7 relative to GD2; type: functional, Splenocyte; how it was run: as §2
smiles,measurement,setting,value
COCCOc1nc(N)c2nc(O)n(Cc3ccc(C=O)cc3)c2n1,Activity,[1],inactive
same,Activity,[2],Active
same,fold change (FC),[3],524
same,fold change (FC),[4],61
COCCOc1nc(N)c2nc(O)n(CCCC(=O)O)c2n1,Activity,[5],Active
same,Activity,[6],Active
same,Activity,[7],Active
same,Activity,[8],inactive
same,fold change (FC),[9],1511
same,Activity,[10],Active
same,Activity,[1],inactive
same,Activity,[11],Active
same,fold change (FC),[12],488
same,fold change (FC),[13],409
same,Activity,[14],Active
same,fold change (FC),[15],175
same,Activity,[16],Active
same,Activity,[17],Active
same,fold change (FC),[18],52
same,Activity,[19],Active
same,Activity,[20],Active
same,Activity,[21],Active
same,Activity,[22],Active
same,fold change (FC),[23],575
same,fold change (FC),[24],42
same,Activity,[25],Active
same,fold change (FC),[26],16
same,fold change (FC),[27],73
same,Activity,[28],inactive
same,Activity,[29],Active
same,fold change (FC),[30],550
